One block for each compound: values may come before it.
Columns and labels:
[1] = biological target: Homeodomain-interacting protein kinase 1 (Homo sapiens) (UniProt Q86Z02); test: Inhibition of human recombinant HIPK1 at 500 nM in presence of ATP by radiometric assay relative to control
[2] = biological target: Dual specificity tyrosine-phosphorylation-regulated kinase 1A (Homo sapiens) (UniProt Q13627); test: Inhibition of human recombinant DYRK1A at 500 nM in presence of ATP by radiometric assay relative to control
[3] = biological target: T1, Serine/threonine-protein kinase BRSK2 (Homo sapiens) (UniProt Q8IWQ3); test: Inhibition of human recombinant BRSK2 at 500 nM in presence of ATP by radiometric assay relative to control
T1 sequence (whole entry): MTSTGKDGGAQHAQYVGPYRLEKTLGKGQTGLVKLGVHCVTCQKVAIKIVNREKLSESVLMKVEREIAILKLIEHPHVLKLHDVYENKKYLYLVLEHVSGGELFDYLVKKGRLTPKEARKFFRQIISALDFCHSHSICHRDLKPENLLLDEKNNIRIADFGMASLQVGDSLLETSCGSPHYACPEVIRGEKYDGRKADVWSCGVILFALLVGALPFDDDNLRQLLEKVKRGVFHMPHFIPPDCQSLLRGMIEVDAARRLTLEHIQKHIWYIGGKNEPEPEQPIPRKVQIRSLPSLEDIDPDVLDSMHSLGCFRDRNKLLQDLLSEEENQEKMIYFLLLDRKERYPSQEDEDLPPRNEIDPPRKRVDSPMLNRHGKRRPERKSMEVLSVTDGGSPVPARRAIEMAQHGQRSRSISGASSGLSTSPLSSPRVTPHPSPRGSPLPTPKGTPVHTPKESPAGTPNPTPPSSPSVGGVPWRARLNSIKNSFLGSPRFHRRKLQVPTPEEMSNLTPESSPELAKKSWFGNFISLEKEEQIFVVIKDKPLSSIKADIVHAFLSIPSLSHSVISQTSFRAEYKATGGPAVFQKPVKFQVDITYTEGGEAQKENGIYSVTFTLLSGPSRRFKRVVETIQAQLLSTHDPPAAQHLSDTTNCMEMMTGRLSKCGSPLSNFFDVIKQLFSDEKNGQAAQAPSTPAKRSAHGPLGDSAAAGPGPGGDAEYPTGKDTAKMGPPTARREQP
How it was run: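 Recombinant human kinase panel (327 kinases) run as radiometric activity assays, each kinase in duplicate at one compound concentration. Activity remaining expressed relative to vehicle control; percent inhibition taken as 100% minus % activity remaining.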

[4] = biological target: MAP kinase-activated protein kinase 2 (Homo sapiens) (UniProt P49137); test: Inhibition of human recombinant MAPKAPK2 at 40 nM in presence of ATP by radiometric assay relative to control
Chain of MAP kinase-activated protein kinase 2 (Homo sapiens) (P49137 whole entry, looked up): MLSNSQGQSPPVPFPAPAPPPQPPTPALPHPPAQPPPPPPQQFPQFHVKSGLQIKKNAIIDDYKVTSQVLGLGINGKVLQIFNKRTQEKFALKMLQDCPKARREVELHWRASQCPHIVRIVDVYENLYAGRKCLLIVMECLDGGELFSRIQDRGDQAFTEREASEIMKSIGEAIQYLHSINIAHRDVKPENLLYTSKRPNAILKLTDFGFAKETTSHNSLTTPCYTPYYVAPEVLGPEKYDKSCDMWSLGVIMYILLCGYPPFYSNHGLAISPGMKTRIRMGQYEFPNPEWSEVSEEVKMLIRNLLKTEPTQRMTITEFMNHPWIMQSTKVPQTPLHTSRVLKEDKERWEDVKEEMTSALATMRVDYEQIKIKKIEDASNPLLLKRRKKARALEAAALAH

[5] = biological target: T2, Muscle, skeletal receptor tyrosine-protein kinase (Homo sapiens) (UniProt O15146); test: Inhibition of human recombinant MUSK at 15 nM related to control ULK1
T2 sequence (whole entry): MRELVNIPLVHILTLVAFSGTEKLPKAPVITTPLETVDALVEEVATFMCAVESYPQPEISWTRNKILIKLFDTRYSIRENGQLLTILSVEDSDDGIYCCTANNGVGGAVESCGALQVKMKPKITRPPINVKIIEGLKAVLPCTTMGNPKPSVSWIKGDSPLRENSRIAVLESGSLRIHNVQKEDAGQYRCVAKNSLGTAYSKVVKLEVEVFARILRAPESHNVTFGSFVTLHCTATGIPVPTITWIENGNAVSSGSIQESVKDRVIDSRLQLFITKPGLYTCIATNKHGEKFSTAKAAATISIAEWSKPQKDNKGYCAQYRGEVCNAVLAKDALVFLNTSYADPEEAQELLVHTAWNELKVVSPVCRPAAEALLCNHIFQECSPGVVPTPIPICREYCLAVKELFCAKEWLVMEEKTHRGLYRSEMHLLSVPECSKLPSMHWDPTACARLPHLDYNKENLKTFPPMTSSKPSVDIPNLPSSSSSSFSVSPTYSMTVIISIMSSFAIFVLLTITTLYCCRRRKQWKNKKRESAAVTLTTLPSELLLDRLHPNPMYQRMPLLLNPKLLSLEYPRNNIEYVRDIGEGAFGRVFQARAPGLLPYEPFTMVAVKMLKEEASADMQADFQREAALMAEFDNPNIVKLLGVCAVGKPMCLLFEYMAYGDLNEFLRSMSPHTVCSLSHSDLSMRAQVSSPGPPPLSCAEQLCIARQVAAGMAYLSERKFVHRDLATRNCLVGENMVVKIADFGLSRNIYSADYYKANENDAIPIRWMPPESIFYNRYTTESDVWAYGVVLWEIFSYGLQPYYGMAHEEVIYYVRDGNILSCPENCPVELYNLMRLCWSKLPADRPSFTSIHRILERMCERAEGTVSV

[6] = biological target: Serine/threonine-protein kinase 38-like (Homo sapiens) (UniProt Q9Y2H1); test: Inhibition of human recombinant NDR2 at 15 nM related to control ULK1
Chain of Serine/threonine-protein kinase 38-like (Homo sapiens) (Q9Y2H1 2-464 limits assumed): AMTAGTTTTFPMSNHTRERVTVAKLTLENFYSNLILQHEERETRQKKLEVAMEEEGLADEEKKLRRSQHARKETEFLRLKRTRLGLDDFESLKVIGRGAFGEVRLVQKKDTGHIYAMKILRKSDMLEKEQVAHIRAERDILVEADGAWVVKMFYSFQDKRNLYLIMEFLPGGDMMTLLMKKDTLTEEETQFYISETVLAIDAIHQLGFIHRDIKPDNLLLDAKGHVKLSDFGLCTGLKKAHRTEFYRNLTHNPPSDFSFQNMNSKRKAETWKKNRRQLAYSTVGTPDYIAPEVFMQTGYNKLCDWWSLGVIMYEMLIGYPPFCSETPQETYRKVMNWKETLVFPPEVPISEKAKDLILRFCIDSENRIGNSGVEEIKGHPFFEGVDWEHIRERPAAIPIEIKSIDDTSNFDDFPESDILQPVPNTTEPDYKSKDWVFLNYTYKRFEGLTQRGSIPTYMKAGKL

Chain of Homeodomain-interacting protein kinase 1 (Homo sapiens) (Q86Z02 whole entry, looked up): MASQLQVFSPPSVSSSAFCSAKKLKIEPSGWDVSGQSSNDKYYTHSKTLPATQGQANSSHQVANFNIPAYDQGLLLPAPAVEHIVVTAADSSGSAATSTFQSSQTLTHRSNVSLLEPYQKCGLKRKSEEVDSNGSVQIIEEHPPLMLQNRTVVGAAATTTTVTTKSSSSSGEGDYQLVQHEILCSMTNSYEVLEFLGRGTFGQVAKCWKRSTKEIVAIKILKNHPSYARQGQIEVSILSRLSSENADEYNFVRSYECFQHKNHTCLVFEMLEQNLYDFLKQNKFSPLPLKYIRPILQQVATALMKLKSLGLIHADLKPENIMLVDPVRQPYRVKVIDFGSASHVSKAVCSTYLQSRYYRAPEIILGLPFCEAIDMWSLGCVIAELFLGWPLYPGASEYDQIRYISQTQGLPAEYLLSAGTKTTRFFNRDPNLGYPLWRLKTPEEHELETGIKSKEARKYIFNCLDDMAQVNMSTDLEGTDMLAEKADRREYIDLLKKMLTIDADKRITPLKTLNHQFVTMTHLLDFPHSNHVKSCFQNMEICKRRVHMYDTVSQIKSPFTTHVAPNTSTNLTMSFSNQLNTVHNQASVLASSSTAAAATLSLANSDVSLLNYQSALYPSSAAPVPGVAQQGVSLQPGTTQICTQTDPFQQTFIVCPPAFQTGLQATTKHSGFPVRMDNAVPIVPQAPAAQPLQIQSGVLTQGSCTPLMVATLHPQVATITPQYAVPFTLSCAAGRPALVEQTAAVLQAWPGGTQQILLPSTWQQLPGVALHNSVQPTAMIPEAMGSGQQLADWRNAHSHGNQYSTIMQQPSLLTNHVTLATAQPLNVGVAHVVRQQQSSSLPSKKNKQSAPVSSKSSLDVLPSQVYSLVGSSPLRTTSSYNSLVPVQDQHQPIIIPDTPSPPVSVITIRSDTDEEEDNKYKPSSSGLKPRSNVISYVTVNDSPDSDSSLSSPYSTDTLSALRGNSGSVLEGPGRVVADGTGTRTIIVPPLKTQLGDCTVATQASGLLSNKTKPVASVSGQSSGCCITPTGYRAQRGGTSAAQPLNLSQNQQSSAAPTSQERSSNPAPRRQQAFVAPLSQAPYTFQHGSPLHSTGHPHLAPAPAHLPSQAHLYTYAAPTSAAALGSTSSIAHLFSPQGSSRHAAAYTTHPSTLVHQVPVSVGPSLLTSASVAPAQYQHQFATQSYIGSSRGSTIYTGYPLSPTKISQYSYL

inhibition [1]: 3%
inhibition [2]: 1%
inhibition [3]: 3%
Structure (SMILES): CNC(=O)c1ccccc1Oc1nc(Nc2cc(OC)c(OC)c(OC)c2)ncc1Br

inhibition [4]: 0%
Structure (SMILES): O=C(N[C@@H](C1CC1)C(F)(F)F)c1cc(-c2cnn3cc(-c4ccc(F)cc4)cnc23)cs1

fold change (FC) [5]: 0
fold change (FC) [6]: 0.02
Structure (SMILES): CC(C)[C@H](NC(=O)c1cc(-c2cnn3cc(-c4ccc(OCCN5CCCCC5)cc4)cnc23)cs1)C(F)(F)F
